Tests used:
[1] = system: Mycobacterium tuberculosis; experiment: Antimycobacterial activity against Mycobacterium tuberculosis H37Rv infected in B6 mouse assessed as 2 log reduction in bacterial burden in lungs orally treated in water-1% methylcellulose upto 8 days; assay type: functional; details: Lung, po, 192 h
How it was run: (§1)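 Female B6 mice, 8–10 weeks old, infected intratracheally under 3% isoflurane with 10^5 CFU H37Rv in 50 μl PBS. Oral dosing once daily from day 1 to day 8 at a range of doses; lungs harvested day 9, homogenized and plated; colonies counted after 14 days. ED99 (2-log CFU/lung reduction versus untreated controls) fitted from individual log10 CFU/lung to a logistic equation; 5 mice/group; 95% CI.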

[2] = system: Mycobacterium tuberculosis; experiment: Antimycobacterial activity against Mycobacterium tuberculosis H37Rv infected in B6 mouse assessed as assessed as lowest concentration to reduce bacterial burden in lungs to level of reduction achieved with higher doses orally treated in water-1% methylcellulose upto 8 days; assay type: functional, Lung
How it was run: (§2)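 B6 female mice given intratracheal H37Rv, 105 CFU/mouse in PBS, then oral once-daily treatment on days 1–8 across several doses. On day 9, lung homogenates were plated and CFU counted after 14 days. EDmax taken empirically as the lowest dose giving a lung CFU reduction statistically indistinguishable from higher doses; 5 mice/group.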

[3] = system: Mycobacterium tuberculosis; experiment: Antimycobacterial activity against Mycobacterium tuberculosis H37Rv infected in B6 mouse assessed as 2 log reduction in bacterial burden in lungs orally treated in water-20% captisol upto 8 days; assay type: functional; details: Lung, po, 192 h; how it was run: as §1
[4] = system: Mycobacterium tuberculosis; experiment: Antimycobacterial activity against Mycobacterium tuberculosis H37Rv infected in B6 mouse assessed as assessed as lowest concentration to reduce bacterial burden in lungs to level of reduction achieved with higher doses orally treated in water-20% captisol upto 8 days; assay type: functional, Lung; how it was run: as §2
[5] = system: Mycobacterium tuberculosis; experiment: Antimycobacterial activity against Mycobacterium tuberculosis H37Rv infected in B6 mouse assessed as 2 log reduction in bacterial burden in lungs orally treated in water-20% encapsine upto 8 days; assay type: functional; details: Lung, po, 192 h; how it was run: as §1
[6] = system: Mycobacterium tuberculosis; experiment: Antimycobacterial activity against Mycobacterium tuberculosis H37Rv infected in B6 mouse assessed as assessed as lowest concentration to reduce bacterial burden in lungs to level of reduction achieved with higher doses orally treated in water-20% encapsine upto 8 days; assay type: functional, Lung; how it was run: as §2
[7] = system: Mycobacterium tuberculosis; experiment: Antimycobacterial activity against Mycobacterium tuberculosis H37Rv infected in B6 mouse assessed as 2 log reduction in bacterial burden in lungs orally treated in water upto 8 days; assay type: functional; details: Lung, po, 192 h; how it was run: as §1
[8] = system: Mycobacterium tuberculosis; experiment: Antimycobacterial activity against Mycobacterium tuberculosis H37Rv infected in B6 mouse assessed as lowest concentration to reduce bacterial burden in lungs to level of reduction achieved with higher doses orally treated in water upto 8 days; assay type: functional, Lung; how it was run: as §2

SMILES | ED99 [1] | Emax [2] | further results
NC(=O)c1cnccn1 [PYRAZINAMIDE] | 362 mg/kg | >=1000 mg kg-1 | 
CC(=O)NC[C@H]1CN(c2ccc(N3CCOCC3)c(F)c2)C(=O)O1 [LINEZOLID] | 28 mg/kg | >=300 mg kg-1 | 
COc1c(N2C[C@@H]3CCCN[C@@H]3C2)c(F)cc2c(=O)c(C(=O)O)cn(C3CC3)c12 [MOXIFLOXACIN] |  |  | ED99 [3]: 27.7 mg/kg; Emax [4]: 100 mg/kg
CC[C@@H](CO)NCCN[C@@H](CC)CO [ETHAMBUTOL] | 21.6 mg/kg | 300 mg/kg | 
CO[C@H]1/C=C/O[C@@]2(C)Oc3c(C)c(O)c4c(O)c(c(/C=N/N5CCN(C)CC5)c(O)c4c3C2=O)NC(=O)/C(C)=C\C=C\[C@H](C)[C@H](O)[C@@H](C)[C@@H](O)[C@@H](C)[C@H](OC(C)=O)[C@@H]1C [RIFAMPIN] |  |  | ED99 [5]: 9.8 mg/kg; Emax [6]: 30 mg/kg
NNC(=O)c1ccncc1 [ISONIAZID] |  |  | ED99 [7]: 0.95 mg/kg; Emax [8]: 25 mg/kg

— ChEMBL document CHEMBL1255432, “Fast standardized therapeutic-efficacy assay for drug discovery against tuberculosis” (2010)
